{"data": "Measurements from different studies", "PDE10A": "cAMP and cAMP-inhibited cGMP 3',5'-cyclic phosphodiesterase 10A (PDE10A, Homo sapiens, UniProt Q9Y233)", "SLC6A3": "Sodium-dependent dopamine transporter (SLC6A3, Homo sapiens, UniProt Q01959)", "DRD3": "D(3) dopamine receptor (DRD3, Homo sapiens, UniProt P35462)"}
{"Structure (SMILES)": "COc1cc2ncnc(Cc3cccc(-c4ccc(C)cc4)c3)c2cc1OC", "target": "PDE10A", "test": "enzyme activity, inhibitor, FP", "setting": "0.1 µM", "measurement": "inhibition", "result": "78%"}
{"Structure (SMILES)": "Cc1cc(O)c(-c2ccc([C@@H](C)CN(C)C)cc2)c2c1[nH]c(=O)c1sccc12", "target": "Cyclin-dependent kinase 12 (CDK12, Homo sapiens, UniProt Q9NYV4)", "test": "enzyme activity, inhibitor", "setting": "0.1 µM", "measurement": "inhibition", "result": "0.174%"}
{"Structure (SMILES)": "c1ccc2c(Cc3ccc4cn(C5COC5)nc4c3)nccc2c1", "target": "PDE10A", "test": "enzyme activity, inhibitor, FP", "setting": "0.1 µM", "measurement": "inhibition", "result": "0%"}
{"Structure (SMILES)": "CCOC(=O)C12CC1C(n1ccc3c(NC4CC4)nc(C#Cc4ccccc4)nc31)C(O)C2O (stereo not shown)", "target": "SLC6A3", "test": "ligand displacement, radioligand", "setting": "10 µM", "measurement": "inhibition", "result": "-260%"}
{"Structure (SMILES)": "Cc1[nH]c(C)c(S(=O)(=O)Nc2ccc(C(F)(F)F)c(Cl)c2)c1C(=O)N1CCC(F)(F)C1", "target": "DRD3", "test": "β-arrestin recruitment, agonist", "setting": "90 min", "measurement": "Emax", "result": "103%"}
{"Structure (SMILES)": "C1=C/COCc2cc(ccc2OCCN2CCCC2)Nc2nccc(n2)-c2cccc(c2)COC/1", "target": "Calcium/calmodulin-dependent protein kinase type IV (CAMK4, Homo sapiens, UniProt Q16566)", "test": "binding", "setting": "0.1 µM", "measurement": "remaining binding", "result": "100%"}
{"Structure (SMILES)": "CCOC(=O)[C@@]12C[C@@H]1[C@@H](n1cnc3c(Nc4ccccc4)nc(I)nc31)[C@H](O)[C@@H]2O", "target": "SLC6A3", "test": "ligand displacement, radioligand", "setting": "10 µM", "measurement": "inhibition", "result": "32%"}
{"Structure (SMILES)": "COc1ccc(Cc2nccc3cc(C4COC4)ccc23)cc1OC", "target": "PDE10A", "test": "enzyme activity, inhibitor, FP", "setting": "0.1 µM", "measurement": "inhibition", "result": "0%"}
{"Structure (SMILES)": "N#CC[C@@]12C[C@@H]1[C@@H](n1cnc3c(Nc4ccccc4)nc(I)nc31)[C@H](O)[C@@H]2O", "target": "SLC6A3", "test": "ligand displacement, radioligand", "setting": "10 µM", "measurement": "inhibition", "result": "54%"}
{"Structure (SMILES)": "COc1cc2ccnc(Cc3ccc4cnn(C)c4c3)c2cc1OC", "target": "PDE10A", "test": "enzyme activity, inhibitor, FP", "setting": "0.1 µM", "measurement": "inhibition", "result": "69%"}
{"Structure (SMILES)": "CCOC(=O)[C@@]12C[C@@H]1[C@@H](n1ccc3c(NCCCCCc4ccccc4)nc(C#Cc4ccccc4)nc31)[C@H](O)[C@@H]2O", "target": "SLC6A3", "test": "ligand displacement, radioligand", "setting": "10 µM", "measurement": "inhibition", "result": "63%"}
{"Structure (SMILES)": "COc1ccc2nccc(Cc3cccc(-c4ccc(CO)cc4)c3)c2c1", "target": "PDE10A", "test": "enzyme activity, inhibitor, FP", "setting": "0.1 µM", "measurement": "inhibition", "result": "0%"}
{"Structure (SMILES)": "Cc1[nH]c(C)c(S(=O)(=O)Nc2ccc(C(F)(F)F)c(Br)c2)c1C(=O)N1CCCC1", "target": "DRD3", "test": "β-arrestin recruitment, agonist", "setting": "90 min", "measurement": "Emax", "result": "91%"}
{"Structure (SMILES)": "COc1ccc2oc(-c3ccc4nc(N)oc4c3)c/c(=N\\c3ccccc3NC(=O)CCN)c2c1", "target": "AP2-associated protein kinase 1 (AAK1, Homo sapiens, UniProt Q2M2I8)", "test": "binding", "setting": "1 µM", "measurement": "remaining binding", "result": "98%"}
{"Structure (SMILES)": "Cc1[nH]c(C)c(S(=O)(=O)Nc2ccc([N+](=O)[O-])c(Cl)c2)c1C(=O)N1CCC(F)(F)C1", "target": "DRD3", "test": "β-arrestin recruitment, agonist", "setting": "90 min", "measurement": "Emax", "result": "101%"}
{"Structure (SMILES)": "CCCCC(=O)Nc1ccc(-c2ccc3ncn(CCC)c(=O)c3c2)cn1", "target": "Discoidin domain-containing receptor 2 (DDR2, Homo sapiens, UniProt Q16832)", "test": "binding, competition with immobilised ligand", "setting": "0.5 µM", "measurement": "remaining binding", "result": "100%"}
{"Structure (SMILES)": "COc1cc2ncnc(Cc3cccc(Cl)c3)c2cc1OC", "target": "PDE10A", "test": "enzyme activity, inhibitor, FP", "setting": "0.1 µM", "measurement": "inhibition", "result": "68%"}
{"Structure (SMILES)": "CSc1nc(NCCC2CC2)c2ncn([C@H]3[C@H](O)[C@H](O)[C@@H]4C[C@@H]43)c2n1", "target": "SLC6A3", "test": "ligand displacement, radioligand", "setting": "10 µM", "measurement": "inhibition", "result": "16%"}
{"Structure (SMILES)": "Cc1[nH]c(C)c(S(=O)(=O)Nc2ccc(C(=O)C(F)(F)F)c(Cl)c2)c1C(=O)N1CCC(F)(F)C1", "target": "DRD3", "test": "β-arrestin recruitment, agonist", "setting": "90 min", "measurement": "Emax", "result": "96%"}
{"Structure (SMILES)": "COc1ccc2nccc(Cc3ccc(OC)c(OC)c3)c2c1", "target": "PDE10A", "test": "enzyme activity, inhibitor, FP", "setting": "0.1 µM", "measurement": "inhibition", "result": "3%"}
{"Structure (SMILES)": "Cc1[nH]c(C)c(S(=O)(=O)Nc2ccc(C(F)(F)F)c(Cl)c2)c1C(=O)N1CCC(O)C1 (stereo not shown)", "target": "DRD3", "test": "β-arrestin recruitment, agonist", "setting": "90 min", "measurement": "Emax", "result": "89%"}
{"Structure (SMILES)": "CCOC(=O)[C@@]12C[C@@H]1[C@@H](n1ccc3c(NCCCCc4ccccc4)nc(C#Cc4ccccc4)nc31)[C@H](O)[C@@H]2O", "target": "SLC6A3", "test": "ligand displacement, radioligand", "setting": "10 µM", "measurement": "inhibition", "result": "66%"}
{"Structure (SMILES)": "Cc1[nH]cc(S(=O)(=O)Nc2ccc(C(F)(F)F)c(Cl)c2)c1C(=O)N1CCC(F)(F)C1", "target": "DRD3", "test": "β-arrestin recruitment, agonist", "setting": "90 min", "measurement": "Emax", "result": "91%"}
{"Structure (SMILES)": "COc1cc2ncnc(Cc3cccc(-c4ccncc4)c3)c2cc1OC", "target": "PDE10A", "test": "enzyme activity, inhibitor, FP", "setting": "0.1 µM", "measurement": "inhibition", "result": "57%"}
{"Structure (SMILES)": "Cc1[nH]c(C)c(S(=O)(=O)Nc2ccc(C(F)(F)F)c(Cl)c2)c1C(=O)N1CC(F)(F)C(F)(F)C1", "target": "DRD3", "test": "β-arrestin recruitment, agonist", "setting": "90 min", "measurement": "Emax", "result": "100%"}
{"Structure (SMILES)": "OC[C@@]12C[C@@H]1[C@@H](n1cnc3c(N[C@@H](C4CCC4)C4CC4)nc(C#Cc4ccc(Cl)s4)nc31)[C@H](O)[C@@H]2O", "target": "SLC6A3", "test": "ligand displacement, radioligand", "setting": "10 µM", "measurement": "inhibition", "result": "80%"}
{"Structure (SMILES)": "Cc1[nH]c(C)c(S(=O)(=O)Nc2ccc(C(C)C)cc2)c1C(=O)N1CCCC1", "target": "DRD3", "test": "β-arrestin recruitment, agonist", "setting": "90 min", "measurement": "Emax", "result": "96%"}
{"Structure (SMILES)": "OC[C@@]12C[C@@H]1[C@@H](n1cnc3c(NC(C4CCC4)C4CCC4)nc(C#Cc4ccc(Cl)s4)nc31)[C@H](O)[C@@H]2O", "target": "SLC6A3", "test": "ligand displacement, radioligand", "setting": "10 µM", "measurement": "inhibition", "result": "78%"}
